Most compounds without a hit are left out; they make up all but 3.1% or so of the library.
OX1R antag-1 = antagonists of human orexin 1 receptor (OX1R); OX1R-expressing cells, FRET antagonist read-out; inhibition, % at 6.6 µM; 1.8% of 330,000 active; in the data active = inhibition mostly above about 38%, no sharp cut-off; inactive = mostly below about 40%
CHO parental Ca = counter-screen: ATP calcium response change in parental CHO cells; AID 463079; parental CHO-K1, ATP-induced calcium, Fluo-8 fluorescence; 0.63% of 330,000 active; inhibition, % at 5.6 µM;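 active = inhibition above that plate's mean sample inhibition plus 3 SD, cut at about 26% in these data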
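Assay system: untransfected parental CHO cell line. Also added: ATP agonist challenge. Dosing: one dose, 5.6 µM nominal. Measured by: Fluo-8 fluorescence. Read-out: % inhibition. Benchmarks: ATP wells versus no-ATP DMSO wells. Repeats: no replicates.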
GalR3 antag = human GalR3 antagonism; 0.44% of 360,000 active; O60755; inhibition, % at 3 µM; HEK293 GalR3-CNG cAMP membrane potential fluorescence; galR3 body fused to GalR1 C-terminus; AID 651719;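 active = inhibition above the screen-wide average plus 3 SD, cut at about 13% in these data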;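 note: forskolin and galanin both at EC90 stimulate the cells; cAMP rise reported by CNG channel membrane potential dye signal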
Target sequence (O60755 1-299 limits assumed): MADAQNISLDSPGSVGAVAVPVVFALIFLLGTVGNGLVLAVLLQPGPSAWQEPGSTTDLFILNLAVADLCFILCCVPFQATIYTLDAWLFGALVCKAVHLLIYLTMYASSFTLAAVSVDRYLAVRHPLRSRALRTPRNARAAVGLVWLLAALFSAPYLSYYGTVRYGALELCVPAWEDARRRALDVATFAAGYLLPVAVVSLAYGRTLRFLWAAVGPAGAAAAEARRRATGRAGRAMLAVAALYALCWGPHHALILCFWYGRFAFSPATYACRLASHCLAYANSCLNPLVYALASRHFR
GPR7 antag = blocks human GPR7 receptor signaling | inhibition, % at 4.4 µM | 1.1% of 290,000 active | GPR7-expressing cells, fluorescence antagonist assay | P48145; in the data active = inhibition above about 16%, passing the limit was not always enough;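 note: cells stimulated with the agonist NPW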
OX1R antag-2 = antagonists of human orexin 1 receptor. CHO/OX1R cells, Fluo-8 calcium fluorescence, orexin A. inhibition, % at 5 µM. 0.43% of 330,000 active;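 active = inhibition above its plate's threshold, mean inhibition of all tested compounds on the plate plus 3 SD, cut at about 37% in these data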
Large screens that a line does not name were inactive.

O=C(OCC(=O)N1CCC(c2ccccc2)=N1)c1ccc([N+](=O)[O-])s1	OX1R antag-1 61 (no result: GPR7 antag)
O=[N+]([O-])c1cncc([N+](=O)[O-])c1Nc1cccc(O)c1	OX1R antag-1 56.4
CCOc1cc(CNCCCN2CCOCC2)cc(Br)c1OCc1ccccc1Cl	GPR7 antag 39.5
COc1ccc(N2CCc3c(C)nc4c(OC)cc(OC)cc4c32)cc1	none
CC1=CC(C)C(=O)N(C)C(C)=C1 (centres undefined)	none (no result: OX1R antag-1, CHO parental Ca, GPR7 antag, OX1R antag-2)
CCOC(=O)c1nn(-c2ccc(Cl)cc2Cl)c(=N)c(C#N)c1C	none (no result: GalR3 antag)
C#CCNC(=O)C[C@H]1C[C@@]2(C(=O)OC)C(=C[C@H](C(C)(C)C)O[C@@H]2C)N(Cc2ccccc2)C1=O	none (no result: OX1R antag-1, CHO parental Ca, GPR7 antag, OX1R antag-2)
COc1ccc(-c2sc3ccccc3c2-c2ccc(O)cc2)cc1	none (no result: GPR7 antag)
COc1cc(Nc2cc(C)n(-c3ccc(Cl)c(OC)c3)c(=O)c2)ccc1Cl	none (no result: OX1R antag-1, CHO parental Ca, GPR7 antag, OX1R antag-2)
Cc1nc2ccccc2c(=O)n1C1CCCCCC1	none
COc1ccc(CNc2ncnc3sccc23)cc1	CHO parental Ca 44.7
CCN(CC)CCNC(=O)c1ccc(NC(=O)c2cn(-c3ccc(F)cc3)nc2-c2cccc(OC)c2)cc1	none
COc1ccc(Br)c(C(=O)NCC2CCCCC2)c1	none
Cc1csc2c(N3CCN(S(=O)(=O)c4ccc(Cl)cc4)CC3)ncnc12	none
O=C(Cc1cn(Cc2ccccc2)c2ccccc12)Nc1ccc(Nc2cccnc2)c(Br)c1	none (no result: OX1R antag-1, CHO parental Ca, GPR7 antag, OX1R antag-2)
Cc1ccc(NC(=O)Nc2cccc([N+](=O)[O-])c2)cc1F	GPR7 antag 30.2
c1ccc(CNc2ncnc3sccc23)cc1	none
O=C(NCc1cccc(Cl)c1)c1ccc2nc[nH]c2c1	none
CC(=O)N1CCN(c2nc3ccc([N+](=O)[O-])cc3s2)CC1	OX1R antag-1 54.4
CC(C)(C)n1nnnc1C(c1cc2ccccc2o1)N(CCC#N)Cc1ccccc1 (centres undefined)	none (no result: OX1R antag-1, CHO parental Ca, GPR7 antag, OX1R antag-2)
O=C(N[C@@H](Cc1cccnc1)C(=O)N1CCC[C@H]1C(=O)NCCc1ccccc1Cl)c1ccc(Cl)c(Cl)c1	none (no result: OX1R antag-1, CHO parental Ca, GPR7 antag, OX1R antag-2)
Cc1ccc(-n2nnc3c(=O)n(CC(=O)NCc4ccccc4)cnc32)cc1	CHO parental Ca 42 (no result: GalR3 antag)
COC(=O)C1=C(C)N(Cc2ccc(C(F)(F)F)cc2)C(=NCc2ccccc2C(F)(F)F)NC1c1ccc(Cl)cc1 (centres undefined)	none (no result: OX1R antag-1, CHO parental Ca, GPR7 antag, OX1R antag-2)
N#Cc1ccc(CN(Nc2ccccc2)c2ccccc2)cc1	none (no result: OX1R antag-1, CHO parental Ca, GPR7 antag, OX1R antag-2)
CC(C)CCNC(=S)Nc1ccc([N+](=O)[O-])cc1	GPR7 antag 22
CC(=O)N(Cc1ccccc1)c1nccs1	none (no result: OX1R antag-1, CHO parental Ca, GPR7 antag, OX1R antag-2)
CCOC(=O)C1=C(COC(=O)c2cc([N+](=O)[O-])ccc2Cl)NC(=O)NC1C (centres undefined)	none (no result: OX1R antag-1, CHO parental Ca, GPR7 antag, OX1R antag-2)
Cn1c(N)c(-c2ccccc2)c2ccc([N+](=O)[O-])cc2c1=O	CHO parental Ca 42.6, OX1R antag-2 53.1
O=c1oc(-c2ccccc2)cc(Cl)c1Cl	none
CCOCCCNC(=O)/C=C1\Sc2ccccc2N(Cc2ccccc2F)C1=O	OX1R antag-1 44.0, GPR7 antag 18.6
O=C(Nc1ccc(Cl)c(Cl)c1)OCc1cccnc1	OX1R antag-1 74.5, CHO parental Ca 76.5
Cc1cccnc1NC(=O)Nc1cccc2ccccc12	OX1R antag-1 45.0
O=C(C1=COCCO1)N1CCN(c2nc3ccc([N+](=O)[O-])cc3s2)CC1	none (no result: GPR7 antag)
O=[N+]([O-])c1ccc(S(=O)(=O)c2ccccc2)nc1	OX1R antag-1 59
CC1=C(C(=O)N2CCOCC2)CC(CC(=O)NCCCCc2ccccc2)C(=O)N1CCC1=CCCCC1 (centres undefined)	none (no result: OX1R antag-1, CHO parental Ca, GPR7 antag, OX1R antag-2)
CCCCNc1ccc2c(c1)OC[C@H](CC(C)C)NS2(=O)=O	none (no result: OX1R antag-1, CHO parental Ca, GPR7 antag, OX1R antag-2)
O=C(NCC(c1cccs1)N1CCOCC1)c1cc(-c2ccc(F)cc2)nc2ccccc12 (centres undefined)	GPR7 antag 20
Cc1ccc(N2C(=O)[C@@H]3[C@H](C2=O)[C@H]2C=CC=NN2[C@@H]3C(=O)Nc2ccccc2)cc1	none
CC1CCN(C(C(=O)Nc2ccc(C(C)C)cc2)c2ccc3c(c2)OCO3)CC1 (centres undefined)	CHO parental Ca 31.1

High-throughput results as filed in PubChem.
